ChEMBL document CHEMBL1140717, “Acridine-based agents with topoisomerase II activity inhibit pancreatic cancer cell proliferation and induce apoptosis” (J Med Chem, 2008)

Legend:
[1] = test system: MIA PaCa-2; experiment: Growth inhibition of human MiaPaCa2 cells after 72 hrs by MTT assay; assay type: functional, cell-based; conditions: MIA PaCa-2, 72 h
Method in brief: (§1)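 Cells maintained in DMEM with 10% fetal calf serum plus L-glutamine, then exposed over 72 h to a range of compound concentrations. Viability read by MTT; percent growth inhibition determined and IC50 estimated from the MTT data.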

[2] = Growth inhibition of human SU86.86 cells after 72 hrs by MTT assay; assay type: functional, cell-based; conditions: SU.86.86, 72 h; method in brief: as §1
[3] = test system: BXPC-3; experiment: Growth inhibition of human BXPC3 cells after 72 hrs by MTT assay; assay type: functional, cell-based; conditions: BXPC-3, 72 h; method in brief: as §1
[4] = test system: MIA PaCa-2; experiment: Cell cycle arrest in human MiaPaCa2 cells assessed as accumulation at G1 phase at 15 uM after 36 hrs; assay type: functional
Method in brief: (§2)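 Cells grown in DMEM with 10% fetal calf serum and L-glutamine, then exposed to diluent or compound at 15 µM final for 36 h. Fixed in 50% ethanol, rehydrated, RNase-treated and stained with 50 µg/mL propidium iodide in 0.1% sodium citrate. Flow cytometry (≥20 000 events per sample) gave the percentage of cells in G1, S and G2/M.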

[5] = test system: MIA PaCa-2; experiment: Cell cycle arrest in human MiaPaCa2 cells assessed as accumulation at S phase at 15 uM after 36 hrs; assay type: functional; method in brief: as §2
[6] = test system: MIA PaCa-2; experiment: Cell cycle arrest in human MiaPaCa2 cells assessed as accumulation at G2/M phase at 15 uM after 36 hrs; assay type: functional; method in brief: as §2
[7] = Cell cycle arrest in human SU86.86 cells assessed as accumulation at G1 phase at 15 uM after 36 hrs; assay type: functional, cell-based; conditions: SU.86.86; method in brief: as §2
[8] = Cell cycle arrest in human SU86.86 cells assessed as accumulation at G2/M phase at 15 uM after 36 hrs; assay type: functional, cell-based; conditions: SU.86.86; method in brief: as §2
[9] = test system: BXPC-3; experiment: Cell cycle arrest in human BXPC3 cells assessed as accumulation at G1 phase at 15 uM after 36 hrs; assay type: functional; method in brief: as §2
[10] = test system: BXPC-3; experiment: Cell cycle arrest in human BXPC3 cells assessed as accumulation at S phase at 15 uM after 36 hrs; assay type: functional; method in brief: as §2
[11] = test system: BXPC-3; experiment: Cell cycle arrest in human BXPC3 cells assessed as accumulation at G2/M phase at 15 uM after 36 hrs; assay type: functional; method in brief: as §2
[12] = test system: MIA PaCa-2; experiment: Induction of apoptosis in human MiaPaCa2 cells at 15 uM after 48 hrs; assay type: functional
[13] = test system: SU.86.86; experiment: Induction of apoptosis in human SU86.86 cells at 15 uM after 48 hrs; assay type: functional
[14] = test system: BXPC-3; experiment: Induction of apoptosis in human BXPC3 cells at 15 uM after 48 hrs; assay type: functional
Method in brief: (§3)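 BXPC-3 cells exposed to diluent or compound for 48 h, then collected and nuclei stained with Hoechst. Three hundred nuclei per field scored as apoptotic when the nucleus was fragmented into multiple discrete fragments; result expressed as percentage of cells in apoptosis.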

[15] = Cell cycle arrest in human SU86.86 cells assessed as accumulation at S phase at 15 uM after 36 hrs; assay type: functional, cell-based; conditions: SU.86.86; method in brief: as §2
[16] = test system: MIA PaCa-2; experiment: Induction of apoptosis in human MiaPaCa2 cells at 25 uM after 48 hrs; assay type: functional
[17] = test system: SU.86.86; experiment: Induction of apoptosis in human SU86.86 cells at 25 uM after 48 hrs; assay type: functional
[18] = test system: BXPC-3; experiment: Induction of apoptosis in human BXPC3 cells at 25 uM after 48 hrs; assay type: functional; method in brief: as §3
[19] = test system: MIA PaCa-2; experiment: Induction of apoptosis in human MiaPaCa2 cells at 50 uM after 48 hrs; assay type: functional
[20] = test system: SU.86.86; experiment: Induction of apoptosis in human SU86.86 cells 50 uM after 48 hrs; assay type: functional
[21] = test system: BXPC-3; experiment: Induction of apoptosis in human BXPC3 cells 50 uM after 48 hrs; assay type: functional; method in brief: as §3

Row | Structure (SMILES) | IC50 [1] [µM] | IC50 [2] [µM] | IC50 [3] [µM] | Activity [4] [%] | Activity [5] [%] | Activity [6] [%] | Activity [7] [%] | Activity [8] [%] | Activity [9] [%] | Activity [10] [%] | Activity [11] [%] | Activity [12] [%] | Activity [13] [%] | Activity [14] [%] | Activity [15] [%] | also measured
1 | CCN(CC)C(=O)c1ccc2c(NCCc3c[nH]c4ccccc34)c3ccccc3nc2c1 | 11 | 10 | 14 | 32 | 50 | 18 | 60 | 16 | 76 | 20 | 4 | 42 | 17 | 40 |  | 
2 | CN1CCN(C(=O)c2ccc3c(NC4CCN(Cc5ccccc5)CC4)c4ccccc4nc3c2)CC1 | 1 | 6 | 7 | 28 | 52 | 20 | 53 | 18 | 77 | 16 | 7 |  |  |  | 29 | Activity [16]: 36%; Activity [17]: 30%; Activity [18]: 52%
3 | CN1CCN(C(=O)c2ccc3c(NCCc4c[nH]c5ccccc45)c4ccccc4nc3c2)CC1 | 6 | 8 | 12 | 29 | 51 | 20 | 50 | 24 | 81 | 12 | 7 | 20 | 34 | 44 | 26 | 
4 | CN1CCN(C(=O)c2cccc3c(NCCc4c[nH]c5ccccc45)c4ccccc4nc23)CC1 | 4 | 10 |  | 32 | 47 | 21 | 56 | 17 | 83 | 10 | 7 |  |  |  | 27 | Activity [19]: 29%; Activity [20]: 23%; Activity [21]: 32%
